Bioassay records deposited in PubChem BioAssay by Johns Hopkins Ion Channel Center.
MrgX1 allo act: allosterically activates human MrgX1 receptor signaling; MrgX1-HEK293, Fluo-4 calcium flux, FDSS; active compounds read high; B-score at 10 µM; 310,000 compounds, 0.63% hits;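 active means plate-corrected calcium response at least 3 library SD above typical, normal starting fluorescence, not activating the receptor alone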;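 further: compound read alongside a low EC10 to EC30 dose of BAM8-22 agonist; peak minus trough fluorescence over baseline measured at the second addition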
Target sequence (Q96LB2 whole entry, looked up): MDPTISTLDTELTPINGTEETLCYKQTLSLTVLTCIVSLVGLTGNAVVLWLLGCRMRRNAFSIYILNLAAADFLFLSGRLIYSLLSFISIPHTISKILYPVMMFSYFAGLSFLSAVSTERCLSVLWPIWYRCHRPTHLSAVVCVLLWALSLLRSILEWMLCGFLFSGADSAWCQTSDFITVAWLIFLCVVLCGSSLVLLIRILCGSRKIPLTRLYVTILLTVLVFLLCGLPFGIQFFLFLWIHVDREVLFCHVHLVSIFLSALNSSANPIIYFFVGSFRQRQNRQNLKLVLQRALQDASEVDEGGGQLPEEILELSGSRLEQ
MrgX1 antagonist: human MrgX1 receptor antagonism, primary screen | B-score at 10 µM | AID 588676 | MRGX1-HEK293 calcium flux, Fluo-4, BAM8-22 antagonism; active compounds read low | Q96LB2 | 310,000 compounds, 1.3% hits;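 active means calcium-response B-score plate-corrected more than 3 library SD below zero, starting fluorescence within 5 deviations, no agonist response on first addition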;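 further: peak minus trough fluorescence over baseline after final BAM8-22 challenge near maximal dose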
RGS4 pot: RGS4 potentiation or activation. HEK293 M3R/inducible RGS4, carbachol calcium flux Fluo4; active compounds read low. B-score at 10 µM. 310,000 compounds, 0.92% hits;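 active means B-score of the integrated calcium signal more than 4 SD below the library mean, with starting fluorescence not abnormally high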;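 further: negative B-score means reduced calcium response which marks RGS4 activation or potentiation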
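Assay system: Inducible-RGS4 HEK293 cells carrying M3 receptor | Schedule: Compound preincubation 20 min at room temperature before agonist | Signal: Kinetic calcium fluorescence imaging with Fluo4-AM dye, 2 µM | Read-out basis: B score from integrated fluorescence ratio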
RGS4 inh: inhibitors of human RGS4. HEK293 M3R/RGS4 inducible, Fluo-4 calcium flux; active compounds read high; triggered by carbachol at its EC20. 310,000 compounds, 0.45% hits. B-score at 10 µM. AID 463165;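 active means B-score, a plate-corrected calcium signal, over three deviations above library mean, with baseline fluorescence within five deviations of library mean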;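 further: RGS4 expression induced by doxycycline in cells with stable M3 receptor; B-score is computed from the integrated fluorescence ratio over baseline after carbachol; higher B-score means a larger calcium signal and so more RGS4 inhibition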
Target sequence (P49798 whole entry, looked up): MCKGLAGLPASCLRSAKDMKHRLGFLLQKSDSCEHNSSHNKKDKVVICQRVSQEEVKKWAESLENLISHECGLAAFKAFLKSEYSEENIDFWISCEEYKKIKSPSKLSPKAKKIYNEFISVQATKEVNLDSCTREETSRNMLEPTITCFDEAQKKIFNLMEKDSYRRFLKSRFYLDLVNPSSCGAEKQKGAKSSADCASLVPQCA
MrgX1 agonist: agonists of human MrgX1 receptor; Q96LB2; MrgX1-HEK293 cells, Fluo-4 calcium fluorescence, agonist mode; active compounds read high; B-score at 10 µM; 310,000 compounds, 0.44% hits;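 active means calcium response B-score plate-corrected fluorescence ratio at least 3 library SD, with starting fluorescence B-score inside 5 SD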
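Material: MrgX1-expressing HEK293 cells / Dosing: compound as first of three additions / Incubation: overnight seeding, then 1 h dark dye loading / Signal: Fluo-4 NW calcium fluorescence / Evaluation: B-scored fluorescence response ratio / Benchmarks: positive and negative control wells on each plate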
MrgX1 antag conf: confirmation of human MrgX1 receptor antagonists. shares compounds with MrgX1 antagonist. MrgX1-HEK293, BAM8-22 calcium flux, Fluo-4; active compounds read low. remaining BAM8-22 calcium response % of control (active compounds read low), % at 10 µM. 2,300 compounds, 19% hits;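 active means remaining agonist calcium response no higher than 100% minus 3 SD of agonist-only control wells, with starting fluorescence near control levels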;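 further: agonist BAM8-22 given at a near maximal EC90 to ECmax level; peak minus minimum fluorescence divided by baseline after agonist addition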
HEK293 Ca flux: counter-screen for MrgX1 antagonists: effect in parental HEK293 cells; 4,000 compounds, 2% hits; Fluo-4 calcium fluorescence, FDSS; AID 624111; fluorescence ratio F(max-min)/F0 at 10 µM; shares compounds with MrgX1 antagonist;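 active means duplicate-averaged calcium fluorescence ratio at least three times the standard deviation of buffer wells, a nonspecific response in parental cells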
HEK293 Ca counter: activity in parental HEK293 cells without MrgX1. shares compounds with MrgX1 antagonist. parental HEK293 calcium flux, Fluo-4 fluorescence ratio; active compounds read high. fluorescence ratio F(max-min)/F0 at 10 µM. 4,000 compounds, 0.4% hits;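 active means calcium fluorescence ratio, averaged over duplicates, at least 3 SD of the buffer-well ratio, meaning a nonspecific response in receptor-free cells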;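 further: untransfected parental HEK293 lacking MrgX1 used as counterscreen for MrgX1 allosteric activators; fluorescence change taken during the second addition on a kinetic imager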
HEK293 Ca cntr2: activity in parental HEK293 cells lacking MrgX1 receptor; shares compounds with MrgX1 antagonist; Fluo-4 calcium fluorescence (FDSS); active compounds read high; fluorescence ratio F(max-min)/F0 at 10 µM; 4,000 compounds, 8.7% hits; AID 624115;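 active means calcium fluorescence ratio at least three times the spread of buffer wells, meaning a non-specific response in parental cells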
The depositor's hits bear a star; i = inactive; · = no result given. Rows were chosen to be rich in hits. Some 3.5% of all compounds tested hit in one or more screens of this group.

SMILES | MrgX1 allo act | MrgX1 antagonist | RGS4 pot | RGS4 inh | MrgX1 agonist | MrgX1 antag conf | HEK293 Ca flux | HEK293 Ca counter | HEK293 Ca cntr2
CN(c1ccccc1)S(=O)(=O)c1ccc(NC(=O)c2ccccc2)cc1 | i | i | i | i | i | · | · | · | ·
CC(=O)c1cc2ccc(O)cc2oc1=O | i | i | i | i | i | · | · | · | ·
COc1ccc(CC(=O)N(C)C2CCCCC2)cc1S(=O)(=O)N1CCOCC1 | i | -4.61* | i | i | i | i | i | i | i
CC(C)Oc1ccc(C(CCN)C2CCCCC2)cc1 (stereo not drawn) | i | -4.74* | i | i | i | i | i | i | i
CC1=C(C(=O)OCc2ccccc2)C(c2ccccc2OS(=O)(=O)c2ccccc2[N+](=O)[O-])NC(=O)N1CCCC(=O)O (stereo not drawn) | i | i | i | i | i | · | · | · | ·
C=CCn1c(SCc2nc3cc(C(=O)OC)ccc3c(=O)[nH]2)nc2sc(CC)cc2c1=O | i | -4.8* | i | i | i | i | i | i | i
O=C(NCCCN1CCOCC1)c1cc(-c2cccc(Br)c2)nc2ccccc12 | i | i | i | i | i | · | · | · | ·
CC(C)(C)c1csc(NC(=O)c2ccncc2)n1 | i | -7.04* | i | i | i | i | i | i | i
CC1CC(C)(C)OC(C[N+]2(C)CCCCC2)O1 (stereo not drawn) | i | i | i | i | i | · | · | · | ·
Cc1ccc(C)c(Oc2cc(NN3CCCCC3)c([N+](=O)[O-])cc2[N+](=O)[O-])c1 | i | i | i | i | i | · | · | · | ·
CC(C)(C)N1C(=O)c2ccc(C(=O)Nc3ccc(O)cc3)cc2C1=O | i | i | i | i | i | · | · | · | ·
CCc1ccc2nc(SCC(=O)Nc3nnc(C)s3)c(C)cc2c1 | i | -6.22* | i | i | i | 83.5%* | i | i | i
CCC(=O)Nc1ccc(S(=O)(=O)N2CCc3ccccc3C2)cc1 | i | -7.89* | i | i | i | i | i | i | i
C=CCNC(=O)COC(=O)c1ccc(C)c(NC(=O)c2ccco2)c1 | i | -7.64* | i | i | i | i | i | i | i
O=C(NC1CCCC1)C(c1ccc(Cl)cc1)N1CCc2ccccc21 (stereo not drawn) | i | -4.8* | i | i | i | i | i | i | i
CCCCn1c(SCC(=O)Nc2ccc(OC)cc2)nc2ccc(N3CCOCC3)cc2c1=O | i | i | i | i | i | · | · | · | ·
CC1=C(C(N)=O)C(c2cccc(O)c2)n2nc(CCCO)nc2N1 (stereo not drawn) | i | -4.71* | i | i | i | i | i | i | i
CCOC(=O)CN1C(=O)N[C@@H](c2cccc(C(F)(F)F)c2)[C@@H](C(=O)OC)[C@H]1C | i | -6.1* | i | i | i | i | i | i | i
COc1ccc(CCN2CCCn3c2nc2c3c(=O)n(CC(C)C)c(=O)n2C)cc1OC | i | -6.09* | i | i | i | 68.0%* | i | i | i
C/C(=N\OC(=O)c1ccc(Cl)cc1)c1nccs1 | i | i | i | i | i | · | · | · | ·
Clc1ccccc1Cn1nnc2c(NCC3CC3)ncnc21 | i | -7.53* | i | i | i | i | i | i | i
CCOc1ccccc1C(=O)NC(C)c1ccc2c(c1)OCO2 (stereo not drawn) | i | -5.29* | i | i | i | i | i | i | i
CCCCCN(C(=O)CCC(=O)OC(C)C(=O)c1ccccc1)c1c(N)n(CCCC)c(=O)[nH]c1=O (stereo not drawn) | i | i | i | i | i | · | · | · | ·
CC1CCN(C(=O)c2cc(F)c(F)cc2Cl)CC1 | i | -5.18* | i | i | i | i | i | i | i
CC(=O)N1CCOc2ccc(S(=O)(=O)N3CCC(C(=O)Nc4cc(C)ccc4C)CC3)cc21 | i | i | i | i | i | · | · | · | ·
SMILES | MrgX1 allo act | MrgX1 antagonist | RGS4 pot | RGS4 inh | MrgX1 agonist | MrgX1 antag conf | HEK293 Ca flux | HEK293 Ca counter | HEK293 Ca cntr2
O=C(Nc1ccccc1O)C(c1ccccc1)c1ccccc1 | i | -5.07* | i | i | i | 75.7%* | i | i | i
COc1ccc(C(C(=O)NCC2CCCO2)N(C(=O)CNC(=O)c2cccs2)c2ccc(C)cc2)cc1OC (stereo not drawn) | i | i | i | i | i | · | · | · | ·
COc1ccccc1C(=O)Nc1cccc2nc(C)ccc12 | i | i | i | i | i | · | · | · | ·
COc1ccc(C)cc1NC(=O)c1nnn(Cc2cc(C)ccc2C)c1N | i | -5.18* | i | i | i | i | i | i | i
C=CCN(c1ccccc1)S(=O)(=O)c1cccc(C(=O)NCC(c2cccs2)N2CCOCC2)c1 (stereo not drawn) | i | i | i | i | i | · | · | · | ·
Cc1ccc2oc(=O)c3cc(C(=O)NCCCN4CCCCCC4)sc3c2c1 | i | i | i | i | i | · | · | · | ·
C/C(=N\NC(=O)c1ccccc1)C1C2C=CC(C2)C1(C)C (stereo not drawn) | i | i | i | i | i | · | · | · | ·
O=C(c1ccc2c(c1)OCO2)N1CCN(S(=O)(=O)c2ccc(Cl)cc2)CC1 | i | -4.52* | i | i | i | i | i | i | i
Cc1nc(SCc2c(F)cccc2Cl)c2c(=O)n(C)c(=O)n(C)c2n1 | i | i | i | i | i | · | · | · | ·
CCc1c(C)nc(SCC(=O)c2ccc(C)c(C)c2)[nH]c1=O | i | -6.96* | i | i | i | i | i | i | i
O=C(NCCC1=CCCCC1)c1ccc(F)cc1 | i | -6.23* | i | i | i | i | i | i | i
Cc1cccc(NC(=O)C2CCCN(S(=O)(=O)c3ccc4[nH]c(=O)ccc4c3)C2)c1 (stereo not drawn) | i | -6.55* | i | i | i | i | i | i | i
CNCCCOc1ccc2c(c1)CCC2 | i | -5.04* | i | i | i | i | i | i | i
CC(C)c1ccccc1NC(=O)COC(=O)Cc1c[nH]c2ccccc12 | i | -18.6* | i | i | i | i | i | i | i
Cc1ccc2nc(C(O)C(O)c3nc4ccc(C)cc4[nH]3)[nH]c2c1 (stereo not drawn) | i | i | i | i | i | · | · | · | ·
Cc1ccc(S(=O)(=O)N2CCCCC2CCNC(=O)C(=O)NCC2CCCO2)cc1 (stereo not drawn) | i | i | i | i | i | · | · | · | ·
